From ChEMBL document CHEMBL1687750, “Nonclinical pharmacokinetics of oseltamivir and oseltamivir carboxylate in the central nervous system” (Antimicrob Agents Chemother, 2009)
Blank lines part the entries; values can stand above or below the compound they belong to.

Columns and labels:
[1] = tested on: Plasma; assay: Cmax in non-perfused Sprague-Dawley rat plasma assessed as active metabolite oseltamivir carboxylate level at 30 mg/kg, iv; format: ADME, organism-based; set-up: dose 30 mg/kg, route intravenous; settings: in vivo
Method in brief: (§1)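 Nonfasted adult rats received 30 mg/kg in aqueous 0.9% NaCl (pH 4.0) by slow tail-vein injection over 20–30 s. Groups were sampled at 5 min and 0.25, 0.5, 1, 2, 4 and 8 h, with 4–5 rats per time point, under terminal isoflurane. Blood was taken by heart puncture and CSF from the cisterna magna. Brains were homogenized either unperfused or after transcardial saline perfusion. Samples were assayed by LC-MS/MS, and pooled composite data were analyzed noncompartmentally.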

[2] = tested on: Cerebrospinal fluid; assay: Cmax in non-perfused Sprague-Dawley rat cerebrospinal fluid assessed as active metabolite oseltamivir carboxylate level at 30 mg/kg, iv; format: ADME, organism-based; set-up: dose 30 mg/kg, route intravenous; settings: in vivo, BLD = below limit of detection; method in brief: as §1
[3] = tested on: Plasma; assay: Terminal half life in non-perfused Sprague-Dawley rat plasma assessed as active metabolite oseltamivir carboxylate level at 30 mg/kg, iv; format: ADME, organism-based; set-up: dose 30 mg/kg, route intravenous; settings: in vivo
Method in brief: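 Nonfasted Sprague-Dawley rats given 30 mg/kg i.v. in 0.9% NaCl pH 4.0 by tail vein over 20–30 s. Terminal sampling under isoflurane at 5 min, 0.25, 0.5, 1, 2, 4 and 8 h (4–5 rats/time): plasma, CSF, and brain homogenate, with or without saline perfusion. LC-MS/MS. t1/2, Vss and ratios from noncompartmental analysis of pooled composite concentrations.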

[4] = Cmax in perfused Sprague-Dawley rat brain at 30 mg/kg, iv after 0.25 hrs; format: ADME, organism-based; set-up: dose 30 mg/kg, route intravenous; method in brief: as §1
[5] = Cmax ratio in brain to plasma in non-perfused Sprague-Dawley rat at 30 mg/kg, iv; format: ADME, organism-based; set-up: dose 30 mg/kg, route intravenous; settings: brain and plasma; method in brief: as §1
[6] = Cmax ratio in brain to plasma in perfused Sprague-Dawley rat at 30 mg/kg, iv; format: ADME, organism-based; set-up: dose 30 mg/kg, route intravenous; settings: brain and plasma; method in brief: as §1
[7] = AUC ratio in brain to plasma in non-perfused Sprague-Dawley rat at 30 mg/kg, iv; format: ADME, organism-based; set-up: dose 30 mg/kg, route intravenous; settings: brain and plasma, read-out: Ratio AUC; method in brief: as §1
[8] = AUC ratio in brain to plasma in perfused Sprague-Dawley rat at 30 mg/kg, iv; format: ADME, organism-based; set-up: dose 30 mg/kg, route intravenous; settings: brain and plasma, read-out: Ratio AUC; method in brief: as §1
[9] = tested on: Plasma; assay: AUC (0 to 8 hrs) after iv dose in non-perfused Sprague-Dawley rat plasma assessed as active metabolite oseltamivir carboxylate level at 30 mg/kg; settings: in vivo
[10] = tested on: LLC-PK1; assay: Permeability from apical to basolateral side of pig LLC-PK1 cells over expressing human MDR1; format: ADME, cell-based, Sus scrofa
Method in brief: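 P-gp-transfected LLC-PK1 monolayers received [14C]oseltamivir (0.1–10 mM) plus Lucifer yellow on the apical or basolateral donor side, with or without 1 µM elacridar. Incubation was at 37°C under 5% CO2. The acceptor side was sampled at 0.5–3 h and counted by scintillation. Pe was taken from the 3 h point, without correction for marker flux. Three inserts were used per condition and averaged.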

[11] = biological target: ATP-dependent translocase ABCB1 (Homo sapiens, UniProt P08183); assay: Inhibition of human MDR1-mediated digoxin permeability expressed in pig LLC-PK1 cells; format: cell-based
Sequence of ATP-dependent translocase ABCB1 (P08183 whole entry): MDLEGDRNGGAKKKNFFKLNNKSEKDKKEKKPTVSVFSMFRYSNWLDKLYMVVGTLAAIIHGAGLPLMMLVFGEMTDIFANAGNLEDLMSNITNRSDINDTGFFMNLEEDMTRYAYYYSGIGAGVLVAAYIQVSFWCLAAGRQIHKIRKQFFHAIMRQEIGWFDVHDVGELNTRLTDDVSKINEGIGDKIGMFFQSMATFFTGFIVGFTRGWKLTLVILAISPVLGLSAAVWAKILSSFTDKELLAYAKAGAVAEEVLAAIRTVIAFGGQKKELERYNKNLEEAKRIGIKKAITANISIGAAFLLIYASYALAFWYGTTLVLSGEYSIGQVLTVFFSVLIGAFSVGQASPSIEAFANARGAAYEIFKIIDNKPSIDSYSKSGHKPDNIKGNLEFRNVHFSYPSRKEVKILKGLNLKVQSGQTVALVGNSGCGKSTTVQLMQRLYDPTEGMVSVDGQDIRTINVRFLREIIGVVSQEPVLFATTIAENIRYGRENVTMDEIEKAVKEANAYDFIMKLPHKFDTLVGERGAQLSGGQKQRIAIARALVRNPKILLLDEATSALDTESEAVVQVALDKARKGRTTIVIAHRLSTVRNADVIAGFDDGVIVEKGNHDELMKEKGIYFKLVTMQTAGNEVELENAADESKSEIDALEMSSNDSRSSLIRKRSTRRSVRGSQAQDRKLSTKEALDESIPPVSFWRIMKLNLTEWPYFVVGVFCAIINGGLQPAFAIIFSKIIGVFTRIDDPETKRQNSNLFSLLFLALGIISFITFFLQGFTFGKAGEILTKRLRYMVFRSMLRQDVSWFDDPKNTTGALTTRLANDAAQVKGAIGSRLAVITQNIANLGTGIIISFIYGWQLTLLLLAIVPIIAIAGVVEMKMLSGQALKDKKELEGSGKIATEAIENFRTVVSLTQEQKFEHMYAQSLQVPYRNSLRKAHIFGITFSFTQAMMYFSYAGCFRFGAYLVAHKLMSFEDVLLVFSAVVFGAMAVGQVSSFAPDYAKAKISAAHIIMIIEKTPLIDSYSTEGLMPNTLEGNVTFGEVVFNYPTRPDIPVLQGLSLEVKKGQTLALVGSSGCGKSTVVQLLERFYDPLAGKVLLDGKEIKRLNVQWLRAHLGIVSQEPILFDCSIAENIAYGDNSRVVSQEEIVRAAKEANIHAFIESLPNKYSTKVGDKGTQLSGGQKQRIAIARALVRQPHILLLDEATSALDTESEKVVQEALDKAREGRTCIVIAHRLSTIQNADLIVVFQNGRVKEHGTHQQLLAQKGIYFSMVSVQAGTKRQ
Method in brief: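 P-gp-transfected LLC-PK1 monolayers were used, with labeled digoxin (10 nM) as substrate and unlabeled oseltamivir (0.1–10 mM) added to both donor and receiver sides. Transport was bidirectional at 37°C under 5% CO2, with the acceptor side sampled up to 3 h and counted by scintillation. Three inserts were used per condition, and IC50 was derived from inhibition of digoxin transport.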

[12] = Prodrug conversion assessed as oseltamivir carboxylate level in presence of Sf9 cell culture supernatant expressing human recombinant HCE1 after 30 mins; format: ADME; settings: sf9, 0.5 h
Method in brief: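 Culture supernatants from baculovirus-infected Sf9 cells (day 5–7; 1.0 mg/ml protein) were incubated in triplicate with 10 µM 14C-oseltamivir in 100 mM Tris-HCl at 37°C for 30 min. Reactions were quenched with TCA-acetonitrile, then analyzed by HPLC with fraction scintillation counting. Conversion was calculated as OC radioactivity over total radioactivity, corrected for no-enzyme hydrolysis. Wild-type virus and liver S9 served as controls.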

[13] = Prodrug conversion in 7 days old male rat brain S9 fractions assessed as oseltamivir carboxylate generation rate assessed per mg of protein per min; format: ADME, tissue-based
Method in brief: (§2)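 S9 from brain or liver (rat S9 made by homogenizing tissue in ~4 ml Tris-sucrose buffer per g, supernatant after 9,000 × g at 10°C; pooled human brain and liver S9 also used), protein by bicinchoninic acid assay. Oseltamivir: triplicate, 10 μM 14C-oseltamivir final, 1.0 mg S9 protein, 100 mM Tris-HCl pH 7.4, 30 min at 37°C, quenched with TCA-acetonitrile.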

[14] = Prodrug conversion in 7 days old female rat brain S9 fractions assessed as oseltamivir carboxylate generation rate assessed per mg of protein per min; format: ADME, tissue-based; method in brief: as §2
[15] = Prodrug conversion in 42 days old male rat brain S9 fractions assessed as oseltamivir carboxylate generation rate assessed per mg of protein per min; format: ADME, tissue-based
Method in brief: (§3)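 Rat brain or liver S9 (9,000 × g supernatant; 1.0 mg protein) was incubated in triplicate with 10 µM 14C-oseltamivir (final) in 100 mM Tris-HCl pH 7.4 for 30 min at 37°C. Reactions were quenched with TCA-acetonitrile, and the fraction converted to OC was measured by radioflow HPLC with fractionation. Rate was calculated as (pmol/ml substrate × fraction hydrolyzed)/(mg protein/ml × time), minus the no-protein background.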

[16] = Prodrug conversion in 7 days old male rat liver S9 fractions assessed as oseltamivir carboxylate generation rate assessed per mg of protein per min; format: ADME, subcellular, S9 fraction; method in brief: as §2
[17] = Prodrug conversion in 42 days old male rat liver S9 fractions assessed as oseltamivir carboxylate generation rate assessed per mg of protein per min; format: ADME, subcellular, S9 fraction; method in brief: as §3
[18] = Prodrug conversion in commercial brain S9 fractions assessed as oseltamivir carboxylate generation rate assessed per mg of protein per min; format: ADME; method in brief: as §2
[19] = Prodrug conversion in commercial liver S9 fractions assessed as oseltamivir carboxylate generation rate assessed per mg of protein per min; format: ADME, subcellular, S9 fraction; method in brief: as §2
[20] = Prodrug conversion in 7 days old male rat brain S9 fractions assessed as conversion of oseltamivir to oseltamivir carboxylate; format: ADME, tissue-based; method in brief: as §2
[21] = Prodrug conversion in 42 days old female rat brain S9 fractions assessed as conversion of oseltamivir to oseltamivir carboxylate; format: ADME, tissue-based; method in brief: as §3
[22] = Prodrug conversion in human brain S9 fractions assessed as conversion of oseltamivir to oseltamivir carboxylate; format: ADME; method in brief: as §2
[23] = Prodrug conversion in 42 days old male rat liver S9 fractions assessed as paranitrophenol generation rate assessed per mg of protein per min; format: ADME, subcellular, S9 fraction
Method in brief: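 Control esterase activity was measured by incubating 100 µM p-nitrophenyl acetate (final) with 0.05 mg rat brain or liver S9 protein in 1.5 ml Tris-HCl pH 7.4 for 1 min at 37°C. Reactions were quenched with acetonitrile, and product was quantified by HPLC-UV against external standards. The no-protein blank rate was subtracted, and rate was expressed per mg protein per min.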

[24] = Prodrug conversion in 7 days old female rat brain S9 fractions assessed as paranitrophenol generation rate assessed per mg of protein per min; format: ADME, tissue-based
[25] = Prodrug conversion in 7 days old male rat brain S9 fractions assessed as paranitrophenol generation rate assessed per mg of protein per min; format: ADME, tissue-based
[26] = AUC ratio in cerebrospinal fluid to plasma in Sprague-Dawley rat at 30 mg/kg, iv; format: ADME, organism-based; set-up: dose 30 mg/kg, route intravenous; settings: cerebrospinal fluid and plasma, read-out: Ratio AUC; method in brief: as §1
[27] = AUC (0 to infinity) ratio in brain to plasma in non-perfused Sprague-Dawley rat at 30 mg/kg, iv; format: ADME, organism-based; set-up: dose 30 mg/kg, route intravenous; settings: brain and plasma, read-out: Ratio AUC; method in brief: as §1

Cmax [1]: 6880 ng/mL | Cmax [2]: BLD | beta t1/2 [3]: 1.69 h | Cmax [4]: 75.5 ng/g | Kp [5]: 0.02 | Kp [6]: 0.01 | Kp [7]: 0.01 | Kp [8]: < 0.004 | AUC [9]: 13600
Compound: CCC(CC)O[C@@H]1C=C(C(=O)O)C[C@H](N)[C@H]1NC(C)=O [OSELTAMIVIR CARBOXYLATE]

Papp [10]: 1.01 ×10⁻⁶ cm/s | IC50 [11]: 1300 µM | Activity [12]: Active | Activity [13]: < 0.2 pmol/s | Activity [14]: < 0.2 pmol/s | Activity [15]: 0.52 pmol/s | Activity [16]: 0.33 pmol/s | Activity [17]: 2.11 pmol/s | Activity [18]: 0.32 pmol/min/mg | Activity [19]: 126 pmol/s | Activity [20]: < 0.06% | Activity [21]: 0.18% | Activity [22]: 0.12% | Activity ([22]; BLD = below limit of detection): BLD | Activity [23]: 1446 nmol | Activity [24]: 92 nmol | Activity [25]: 80 nmol | Kp [26]: 0.09 | Kp [27]: 0.24
Compound: CCOC(=O)C1=C[C@@H](OC(CC)CC)[C@H](NC(C)=O)[C@@H](N)C1 [OSELTAMIVIR]
